Measured values gathered from unrelated publications.
Lines come from different studies, so protocols differ.
Target: Serine/threonine-protein kinase BRSK2 (BRSK2, Homo sapiens, UniProt Q8IWQ3)
Sequence (Q8IWQ3 1-736, as in one of the studies): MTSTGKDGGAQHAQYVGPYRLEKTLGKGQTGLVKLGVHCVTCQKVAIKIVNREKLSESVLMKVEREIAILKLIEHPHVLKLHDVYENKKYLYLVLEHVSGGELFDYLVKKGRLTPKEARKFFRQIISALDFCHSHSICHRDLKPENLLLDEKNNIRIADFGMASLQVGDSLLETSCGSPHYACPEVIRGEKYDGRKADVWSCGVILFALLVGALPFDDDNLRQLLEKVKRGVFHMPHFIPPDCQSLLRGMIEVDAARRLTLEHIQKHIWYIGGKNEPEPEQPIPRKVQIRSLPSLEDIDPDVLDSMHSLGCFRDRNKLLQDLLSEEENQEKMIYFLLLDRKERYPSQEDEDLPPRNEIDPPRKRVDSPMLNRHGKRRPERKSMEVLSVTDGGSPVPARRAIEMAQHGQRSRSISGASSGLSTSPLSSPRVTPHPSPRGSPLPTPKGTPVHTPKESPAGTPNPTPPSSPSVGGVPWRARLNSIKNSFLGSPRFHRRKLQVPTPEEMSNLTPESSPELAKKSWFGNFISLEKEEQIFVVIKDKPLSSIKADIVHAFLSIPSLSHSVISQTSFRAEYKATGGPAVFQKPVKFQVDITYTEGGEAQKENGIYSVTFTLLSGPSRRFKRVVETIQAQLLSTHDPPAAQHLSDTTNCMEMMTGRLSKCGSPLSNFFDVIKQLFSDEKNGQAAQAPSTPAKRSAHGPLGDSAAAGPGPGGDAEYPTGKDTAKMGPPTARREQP

| SMILES | assay | conditions | remaining binding [%] |
| --- | --- | --- | --- |
| Nc1cnc(N2CCc3cc(S(=O)(=O)Nc4c(F)cc(Cl)cc4F)cc(N4CCCC4=O)c32)nc1 | cell-free assay, competition with immobilised ligand | 1 µM | 80 |
| CN(C)c1nccc(-c2cnc3ncccn23)n1 | binding | 1 µM | 100 |
| O=C(O)[C@@H]1[C@@H](Cn2nnc3ccccc3c2=O)CC[C@H]1C(=O)c1ccc(OCCC2CCOCC2)cc1 | cell-free assay, competition with immobilised ligand | 1 µM | 100 |
| c1cncc(-c2cccc(Nc3nccc(NC4CCCCC4)n3)c2)c1 | binding, competition with immobilised ligand | 10 µM | 99 |
| C[C@H](c1ccnc(Nc2nc3ccc(-c4cc(N(C)C)ncn4)cc3[nH]2)c1)N1CCN(C(=O)CC(F)(F)F)CC1 | cell-free assay, competition with immobilised ligand | 0.1 µM | 100 |
| Cc1cnc(Nc2ccc(C(=O)N3CCC(N4CCCC4)CC3)cc2)nc1-c1cc2ccccc2s1 | binding, competition with immobilised ligand | 1 µM | 42 |
| CCCCN(CCCC)C(=O)CN1C[C@H](c2cc(OC)c3c(c2)OCO3)[C@@H](C(=O)O)[C@@H]1CC(C)(C)CCC | cell-free assay, competition with immobilised ligand | 1 µM | 95.6 |
| C[C@H]1CCN(c2nccc(-c3cnn4ncccc34)n2)C1 | binding | 1 µM | 96 |
| CCN1CCN(Cc2ccc(C(=O)Nc3ccc(C)c(Oc4ccc5c(c4)CC(=O)N5)c3)cc2C(F)(F)F)CC1 | binding, competition with immobilised ligand | 1 µM | 100 |
| CN(C)c1ncc(F)c(-c2cnn3ncccc23)n1 | binding | 1 µM | 100 |
| O=C(c1ccc(Nc2nccc(-c3cc4ccccc4s3)n2)cc1)N1CCC(N2CCCC2)CC1 | binding, competition with immobilised ligand | 1 µM | 91 |
| COc1ccc2cc(OCC3(C(=O)O)CN(C(=O)c4ccc(F)cc4)C3)ccc2c1 | cell-free assay, competition with immobilised ligand | 1 µM | 100 |
| C[C@@H](c1ccc(-n2cnc3c(N)ncnc32)cc1)N1CCc2nn(C)c(Cc3ccccc3)c2C1=O | binding, competition with immobilised ligand | 0.1 µM | 90 |
| O=C(NCC1CCOCC1)c1n[nH]cc1NC(=O)c1c(F)cccc1F | binding, competition with immobilised ligand | 1 µM | 95 |
| N[C@@H]1CCN(c2nccc(-c3cnn4ncccc34)n2)C1 | binding | 1 µM | 100 |
| COc1cnc(Nc2cccc(S(N)(=O)=O)c2)nc1N1CCN(c2ccccc2)C(=O)C1 | binding, competition with immobilised ligand | 1 µM | 100 |
| CN(CCCC(F)(F)F)c1nccc(-c2cnn3ncccc23)n1 | binding | 1 µM | 100 |
| COc1ncc2cc3ccccc3nc2c1C#N | cell-free assay, competition with immobilised ligand | 5 µM | 74 |
| F[C@@H]1CCN(c2nccc(-c3cnn4ncccc34)n2)C1 | binding | 1 µM | 100 |
| C[C@H](c1ccc(F)cc1)N(Cc1cccc(C(=O)O)c1)C(=O)c1cnc2ccccc2c1 | cell-free assay, competition with immobilised ligand | 1 µM | 100 |
| O=C(NCCCN1CCOCC1)c1ccc(Nc2ncc(Cl)c(-c3ccc(Cl)s3)n2)cc1 | binding, competition with immobilised ligand | 1 µM | 45 |
